Results: ChEMBL document CHEMBL1124612, “Synthesis and structure-activity relationships of a series of anxioselective pyrazolopyridine ester and amide anxiolytic agents” (J Med Chem, 1989)
The source made the active and inactive calls. The calls are words filed in the database; no cut-off is given here.

Experiments:
[1] = target: GABA-A receptor; anion channel; test: Inhibition of [3H]flunitrazepam binding to GABA-A benzodiazepine receptor of rat cerebral cortex; assay type: tissue-based
Rattus norvegicus [2] = test: Minimum effective dose (po) tested for its anxiolytic activity in rat using the shock-induced suppression of drinking (SSD) test.; assay type: functional; conditions: read-out: MED
How it was run: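 Rats (n = 8 per dose) were dosed orally at one or more levels and then run in the shock-induced suppression of drinking conflict test. MED is the dose producing a significant rise (p < 0.05, Student's t test) in mean shocks accepted relative to vehicle-treated controls.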

[3] = test system: GABA-A receptor; anion channel; test: Inhibition of [3H]flunitrazepam binding to GABA-A benzodiazepine receptor of rat cerebral cortex at 500 nM; assay type: tissue-based
How it was run: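 Rat cerebral cortex membranes were incubated with [3H]flunitrazepam in the presence of the test agent at a single concentration (nM), run in triplicate with under 7% variation between values. Binding is reported as % inhibition of [3H]flunitrazepam binding.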

Rattus norvegicus [4] = test: Minimum effective dose (ip) tested for its anxiolytic activity in rat using the shock-induced suppression of drinking (SSD) test.; assay type: functional; conditions: read-out: MED
How it was run: (§1)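 Shock-induced suppression of drinking (Vogel-type conflict) in rats, with compounds given intraperitoneally at one or more dose levels, 8 rats per dose. MED is the lowest dose giving a significant increase (p < 0.05, Student's t test) in the mean number of shocks taken versus vehicle control.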

Rattus norvegicus [5] = test: Minimum effective dose (ip) tested for its anxiolytic activity in rat using the shock-induced suppression of drinking (SSD) test; NS is No Significant activity at 25 mg/Kg; assay type: functional, organism-based; how it was run: as §1

SMILES | IC50 [1] [nM] | minimal effective dose (Rattus norvegicus [2]) [mg/kg] | further results
C#CCCn1ncc2c(N)c(C(=O)OCC=C)c(C)nc21 | 160 | 50 | 
C#CCN(C)C(=O)c1cnc2c(cnn2CCCCC)c1N |  | 6.3 | IC50 [3]: Not Active
CC#CCCn1ncc2c(N)c(C(=O)N(C)CCC)cnc21 |  | 12.5 | IC50 [3]: Not Active
CCOC(=O)c1c(C)nc2c(cnn2CCC(C)CC)c1N (stereo not drawn) | 79 |  | minimal effective dose (Rattus norvegicus [4]): 25 mg/kg
C=CCOC(=O)c1c(C)nc2c(cnn2CCC#CC)c1N | 79 | 25 | 
C=CCOC(=O)c1c(C)nc2c(cnn2CCCC)c1N | 21 | 25 | 
CCCCCn1ncc2c(N)c(C(=O)OCCC3CC3)c(C)nc21 | 51 |  | minimal effective dose (Rattus norvegicus [4]): 50 mg/kg
CCCn1ncc2c(N)c(C(=O)OCC)c(C)nc21 | 410 |  | minimal effective dose (Rattus norvegicus [4]): 80 mg/kg
C=CCNC(=O)c1c[n+]([O-])c2c(cnn2CCCCC)c1N | 53 | 12.5 | 
C=CCCn1ncc2c(N)c(C(=O)OCC=C)c(C)nc21 | 54 | 25 | 
CCCCCn1ncc2c(N)c(C(=O)OCC)cnc21 |  |  | MED (Rattus norvegicus [5]): inactive
C#CCOC(=O)c1c(C)nc2c(cnn2CCCCC)c1N | 89 | 25 | 
CCCCCn1ncc2c(N)c(C(N)=O)cnc21 | 2450 | 12.5 | 
C=CCOC(=O)c1c(C)nc2c(cnn2CCCCC)c1N | 21 | 25 | 
CCCCCn1ncc2c(N)c(C(=O)NOCC)cnc21 | 531 | 12.5 | 
CCCCCn1ncc2c(N)c(C(=O)NCc3ccccc3)cnc21 | 36 | 25 | 
C#CCCCn1ncc2c(N)c(C(=O)OCC)c(C)nc21 | 31 | 25 | 
CCCCCn1ncc2c(N)c(C(=O)N(C)C)cnc21 |  | 12.5 | IC50 [3]: Not Active
C#CCNC(=O)c1cnc2c(cnn2CCCCC)c1N | 60 | 6.3 | 
CCOC(=O)c1c(C)nc2c(cnn2Cc2ccccc2)c1N | 156 |  | MED (Rattus norvegicus [5]): inactive
CCCCNc1c(C(=O)OCC)c(C)nc2c1cnn2CC [TRACAZOLATE] |  | 40 | 
C#CCCCCn1ncc2c(N)c(C(=O)OCC=C)c(C)nc21 | 8.6 | 25 | 
CCCCCn1ncc2c(N)c(C(=O)OCCCC)c(C)nc21 | 113 |  | minimal effective dose (Rattus norvegicus [4]): 50 mg/kg

SMILES | IC50 [1] [nM] | minimal effective dose (Rattus norvegicus [2]) [mg/kg] | further results
CCCCCn1ncc2c(N)c(C(=O)NCC3CC3)cnc21 | 35 | 6.3 | 
C#CCN(CC#C)C(=O)c1cnc2c(cnn2CCCCC)c1N |  | 12.5 | IC50 [3]: Not Active
CCCCCn1ncc2c(N)c(C(=O)N(CC)CC)cnc21 |  | 25 | IC50 [3]: Not Active
C=CCOC(=O)c1c(C)nc2c(cnn2CCC(C)C)c1N | 13 | 50 | 
CCCCCn1ncc2c(N)c(C(=O)N3CCC3)cnc21 | 137 | 50 | 
C=CCOC(=O)c1cnc2c(cnn2CCC(C)C)c1N | 5.7 |  | minimal effective dose (Rattus norvegicus [4]): 25 mg/kg
CCCCCn1ncc2c(N)c(C(=O)OCC)c(C)nc21 | 58 | 50 | 
CCCCCn1ncc2c(N)c(C(=O)N3CCCC3)cnc21 |  |  | IC50 [3]: Not Active; minimal effective dose (Rattus norvegicus [4]): 50 mg/kg
CCCCCn1ncc2c(N)c(C(=O)OCCC)c(C)nc21 | 50 |  | minimal effective dose (Rattus norvegicus [4]): 25 mg/kg
CCCCCn1ncc2c(N)c(C(=O)N(C)CCC)cnc21 |  | 6.3 | IC50 [3]: Not Active
CCCCCn1ncc2c(N)c(C(=O)OCc3ccccc3)c(C)nc21 | 100 |  | MED (Rattus norvegicus [5]): inactive
CCCCCn1ncc2c(N)c(C(=O)NCC)cnc21 | 109 | 12.5 | 
CC#CCCn1ncc2c(N)c(C(=O)OCC)c(C)nc21 | 590 | 25 | 
C=CCNC(=O)c1cnc2c(cnn2CCCCC)c1N | 28 | 12.5 | 
CC#CCCn1ncc2c(N)c(C(=O)NCC3CC3)cnc21 | 271 | 3.1 | 
CCCCCn1ncc2c(N)c(C(=O)NC3CC3)cnc21 | 312 | 12.5 | 
CNC1=Nc2ccc(Cl)cc2C(c2ccccc2)=[N+]([O-])C1 [CHLORDIAZEPOXIDE] | 330 | 10 | 
CCOC(=O)c1c(C)nc2c(cnn2CC)c1N | 460 |  | minimal effective dose (Rattus norvegicus [4]): 75 mg/kg
CCCCCn1ncc2c(N)c(C(=O)OCC3CC3)c(C)nc21 | 131 | 12.5 | 
CCOC(=O)c1c(C)nc2c(cnn2CCCC(C)(C)C)c1N | 404 |  | NS (Rattus norvegicus [5]): inactive
C=CCN(C)C(=O)c1cnc2c(cnn2CCC#CC)c1N |  | 12.5 | IC50 [3]: Not Active
CCCCn1ncc2c(N)c(C(=O)OCC)c(C)nc21 | 50 | 40 | 
C=CCOC(=O)c1c(C)nc2c(cnn2CC=C)c1N | 112 | 25 | 

SMILES | IC50 [1] [nM] | minimal effective dose (Rattus norvegicus [2]) [mg/kg] | further results
C=CCN(C)C(=O)c1cnc2c(cnn2CCCCC)c1N |  | 12.5 | IC50 [3]: Not Active
CCCCCn1ncc2c(N)c(C(=O)N(CC)CCC)cnc21 |  | 25 | IC50 [3]: Not Active
CCCCCn1ncc2c(N)c(C(=O)Nc3ccccc3)cnc21 | 790 |  | minimal effective dose (Rattus norvegicus [4]): 50 mg/kg
C=CCN(CC=C)C(=O)c1cnc2c(cnn2CCCCC)c1N |  | 25 | IC50 [3]: Not Active
CCOC(=O)c1c(C)nc2c(cnn2CC(C)CC)c1N (stereo not drawn) | 391 |  | minimal effective dose (Rattus norvegicus [4]): 25 mg/kg
CC#CCCn1ncc2c(N)c(C(=O)OCC3CC3)c(C)nc21 | 315 | 12.5 | 
CCCCCCn1ncc2c(N)c(C(=O)OCC)c(C)nc21 | 320 |  | minimal effective dose (Rattus norvegicus [4]): 50 mg/kg
CCOC(=O)c1c(C)nc2c(cnn2CCC(C)C)c1N | 39 | 100 | 
CC#CCCn1ncc2c(N)c(C(=O)NCCC)cnc21 | 500 | 6.3 | 
CCCCCn1ncc2c(N)c(C(=O)NC(C)C)cnc21 | 414 |  | minimal effective dose (Rattus norvegicus [4]): 25 mg/kg
C=C(C)COC(=O)c1c(C)nc2c(cnn2CCCCC)c1N | 69 |  | MED (Rattus norvegicus [5]): inactive
C#CCCCn1ncc2c(N)c(C(=O)OCC=C)c(C)nc21 | 5.5 | 12.5 | 
C=CCOC(=O)c1c(C)nc2c(cnn2CCC2CC2)c1N | 16 | 25 | 
C=CCNC(=O)c1cnc2c(cnn2CCCCC)c1O |  | 50 | IC50 [3]: Not Active
CCCCCn1ncc2c(N)c(C(=O)NCCC)cnc21 | 89 | 25 | 
C#CCCCn1ncc2c(N)c(C(=O)OCC3CC3)c(C)nc21 | 22 | 12.5 | 
CC#CCNC(=O)c1cnc2c(cnn2CCCCC)c1N | 84 | 6.3 | 
CCOC(=O)c1c(C)nc2c(cnn2CC)c1NC |  |  | MED (Rattus norvegicus [5]): inactive
C=CCCCn1ncc2c(N)c(C(=O)OCC=C)c(C)nc21 | 9.7 | 25 | 
CCCCCn1ncc2c(N)c(C(=O)NC)cnc21 | 354 | 12.5 | 
CCCCCn1ncc2c(N)c(C(=O)NCCCC)cnc21 | 80 | 50 | 
C=CCNC(=O)c1cnc2c(cnn2CCCCC)c1NCCCC |  |  | IC50 [3]: Not Active; NS (Rattus norvegicus [5]): inactive
